ChEMBL document CHEMBL1671679, “Lack of pharmacokinetic interaction between amdoxovir and reduced- and standard-dose zidovudine in HIV-1-infected individuals” (Antimicrob Agents Chemother, 2010)

Legend:
Homo sapiens [1] = assay: AUC (0 to 12 hrs) in HIV-1 infected patient assessed as beta-D-dioxolane guanosine level at 500 mg, po bid on day 10 coadministered with 300 mg, po bid zidovudine by LC-MS/MS analysis; type: ADME, organism-based, Plasma; set-up: time < 12 hr, dose 500 mg, route oral; conditions: in vivo
In short: (§1)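 Untreated Hispanic HIV-1-infected adults (viral load ≥5,000 copies/ml, CD4 ≥200 cells/mm3). Blood was drawn into DCF-containing EDTA tubes on day 1 (0–12 h) and on day 10 (0–48 h post last dose), then stored at −80°C. Plasma was methanol-extracted with an internal standard and run by LC-MS/MS (2–3,000 ng/ml AMDX/DXG; 2–5,000 ng/ml ZDV). Noncompartmental analysis assumed extravascular input; τ = 12 h; geometric means reported; accumulation was taken as AUCτ day 10/day 1.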

Homo sapiens [2] = assay: (§2) Ratio of AUC (0 to 12 hrs) in HIV-1 infected patient assessed as beta-D-dioxolane guanosine level at 500 mg, po bid on day 10 coadministered with 200 mg, po bid zidovudine to AUC (0 to 12 hrs) in HIV-1 infected patient assessed as beta-D-dioxolane guanosine level at 500 mg, po bid on day 1 coadministered with 200 mg, po bid zidovudine; type: ADME, organism-based; conditions: in vivo; in short: as §1
Homo sapiens [3] = assay: Half life in HIV-1 infected patient assessed as beta-D-dioxolane guanosine level at 500 mg, po bid on day 10 by LC-MS/MS analysis; type: ADME, organism-based; conditions: in vivo; in short: as §1
Homo sapiens [4] = assay: Half life in HIV-1 infected patient assessed as beta-D-dioxolane guanosine level at 500 mg, po bid on day 10 coadministered with 200 mg, po bid zidovudine by LC-MS/MS analysis; type: ADME, organism-based; conditions: in vivo; in short: as §1
Homo sapiens [5] = assay: Half life in HIV-1 infected patient assessed as beta-D-dioxolane guanosine level at 500 mg, po bid on day 1 by LC-MS/MS analysis; type: ADME, organism-based; conditions: in vivo; in short: as §1
Homo sapiens [6] = assay: Apparent oral clearance in HIV-1 infected patient assessed as beta-D-dioxolane guanosine level at 500 mg, po bid on day 10 coadministered with 300 mg, po bid zidovudine by LC-MS/MS analysis; type: ADME, organism-based; conditions: in vivo; in short: as §1
Homo sapiens [7] = assay: Apparent oral clearance in HIV-1 infected patient assessed as beta-D-dioxolane guanosine level at 500 mg, po bid on day 10 by LC-MS/MS analysis; type: ADME, organism-based; conditions: in vivo; in short: as §1
Homo sapiens [8] = assay: Cmax in HIV-1 infected patient assessed as beta-D-dioxolane guanosine level at 500 mg, po bid on day 10 by LC-MS/MS analysis; type: ADME, organism-based; set-up: dose 500 mg, route oral; conditions: in vivo; in short: as §1
Homo sapiens [9] = assay: Cmax in HIV-1 infected patient assessed as beta-D-dioxolane guanosine level at 500 mg, po bid on day 10 coadministered with 300 mg, po bid zidovudine by LC-MS/MS analysis; type: ADME, organism-based; set-up: dose 500 mg, route oral; conditions: in vivo; in short: as §1
Homo sapiens [10] = assay: as §2, with “300” for “200”; type: ADME, organism-based; conditions: in vivo; in short: as §1
Homo sapiens [11] = assay: Tmax in HIV-1 infected patient assessed as beta-D-dioxolane guanosine level at 500 mg, po bid on day 10 coadministered with 200 mg, po bid zidovudine by LC-MS/MS analysis; type: ADME, organism-based; conditions: in vivo
In short: (§3)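 Treatment-naive Hispanic HIV-1-infected adults (≥5,000 RNA copies/ml, CD4 ≥200 cells/mm3). Blood drawn after first dose on day 1 (0–12 h) and after last dose on day 10 (0–48 h) into DCF-containing EDTA tubes to block ex vivo deamination, centrifuged, plasma stored −80°C. Methanol extraction with internal standard, LC-MS/MS (linear 2–3,000 ng ml−1 for AMDX and DXG). Noncompartmental analysis assuming extravascular input; geometric means reported.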

Homo sapiens [12] = assay: AUC (0 to 12 hrs) in HIV-1 infected patient assessed as beta-D-dioxolane guanosine level at 500 mg, po bid on day 10 coadministered with 200 mg, po bid zidovudine by LC-MS/MS analysis; type: ADME, organism-based, Plasma; set-up: time < 12 hr, dose 500 mg, route oral; conditions: in vivo; in short: as §1
Homo sapiens [13] = assay: Apparent oral clearance in HIV-1 infected patient assessed as beta-D-dioxolane guanosine level at 500 mg, po bid on day 10 coadministered with 200 mg, po bid zidovudine by LC-MS/MS analysis; type: ADME, organism-based; conditions: in vivo; in short: as §1
Homo sapiens [14] = assay: Tmax in HIV-1 infected patient assessed as beta-D-dioxolane guanosine level at 500 mg, po bid on day 10 by LC-MS/MS analysis; type: ADME, organism-based; conditions: in vivo; in short: as §3
[15] = Drug level in HIV-1 infected patient urine assessed as beta-D-dioxolane guanosine level at 500 mg, po bid on day 10 by LC-MS/MS analysis; type: ADME, organism-based; conditions: human, in vivo
In short: (§4)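 At steady state (day 10), urine collected over one 12-h dose interval was analyzed by LC-MS/MS for AMDX, DXG, ZDV and ZDV-5′-O-glucuronide. Samples were diluted 100-fold, and the assay was linear from 1 to 500 μg/ml. Results are expressed as percentage of the dose recovered as each analyte (geometric means). Subjects were untreated HIV-1-infected adults.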

[16] = Drug level in HIV-1 infected patient urine assessed as beta-D-dioxolane guanosine level at 500 mg, po bid on day 10 coadministered with 200 mg, po bid zidovudine by LC-MS/MS analysis; type: ADME, organism-based; conditions: human, in vivo; in short: as §4
Homo sapiens [17] = assay: Cmax in HIV-1 infected patient assessed as beta-D-dioxolane guanosine level at 500 mg, po bid on day 1 by LC-MS/MS analysis; type: ADME, organism-based; set-up: dose 500 mg, route oral; conditions: in vivo; in short: as §1
Homo sapiens [18] = assay: AUC (0 to 12 hrs) in HIV-1 infected patient assessed as beta-D-dioxolane guanosine level at 500 mg, po bid on day 10 by LC-MS/MS analysis; type: ADME, organism-based, Plasma; set-up: dose 500 mg, time < 12 hr, route oral; conditions: in vivo; in short: as §1
Homo sapiens [19] = assay: Ratio of AUC (0 to 12 hrs) in HIV-1 infected patient assessed as beta-D-dioxolane guanosine level at 500 mg, po bid on day 10 to AUC (0 to 12 hrs) in HIV-1 infected patient assessed as beta-D-dioxolane guanosine level at 500 mg, po bid on day 1; type: ADME, organism-based; conditions: in vivo; in short: as §1
Homo sapiens [20] = assay: Cmax in HIV-1 infected patient assessed as beta-D-dioxolane guanosine level at 500 mg, po bid on day 10 coadministered with 200 mg, po bid zidovudine by LC-MS/MS analysis; type: ADME, organism-based; set-up: dose 500 mg, route oral; conditions: in vivo; in short: as §1
Homo sapiens [21] = assay: Tmax in HIV-1 infected patient assessed as beta-D-dioxolane guanosine level at 500 mg, po bid on day 10 coadministered with 300 mg, po bid zidovudine by LC-MS/MS analysis; type: ADME, organism-based; conditions: in vivo; in short: as §3
Homo sapiens [22] = assay: Half life in HIV-1 infected patient assessed as beta-D-dioxolane guanosine level at 500 mg, po bid on day 10 coadministered with 300 mg, po bid zidovudine by LC-MS/MS analysis; type: ADME, organism-based; conditions: in vivo; in short: as §1
[23] = Drug level in HIV-1 infected patient urine assessed as beta-D-dioxolane guanosine level at 500 mg, po bid on day 10 coadministered with 300 mg, po bid zidovudine by LC-MS/MS analysis; type: ADME, organism-based; conditions: human, in vivo; in short: as §4

In the case of `Nc1nc2c(ncn2[C@H]2CO[C@@H](CO)O2)c(=O)[nH]1`, the AUC (Homo sapiens [1]) is reported as 7658 ng·h/mL, the “Ratio AUC” value (Homo sapiens [2]) is reported as 0.91 and the t1/2 (Homo sapiens [3]) is reported as 17.6 h. For the same compound, the t1/2 (Homo sapiens [4]) was 14.7 h, the t1/2 (Homo sapiens [5]) was 2.5 h and the CL/F (Homo sapiens [6]) was 15.2 mL/min/kg. For the same compound, the CL/F (Homo sapiens [7]) was 14.7 mL/min/kg, the Cmax (Homo sapiens [8]) was 1545 ng/mL and the Cmax (Homo sapiens [9]) was 1908 ng/mL. For the same compound, the “Ratio AUC” value (Homo sapiens [10]) was 1.19, the Tmax (Homo sapiens [11]) was 1.5 h and the AUC (Homo sapiens [12]) was 6225 ng·h/mL. It also gave a CL/F (Homo sapiens [13]) of 15.8 mL/min/kg, a Tmax (Homo sapiens [14]) of 1.3 h and a Drug uptake [15] of 25.3%. It also gave a Drug uptake [16] of 26.2%, a Cmax (Homo sapiens [17]) of 1272 ng/mL and an AUC (Homo sapiens [18]) of 6834 ng·h/mL. The “Ratio AUC” value (Homo sapiens [19]) was 1.18, the Cmax (Homo sapiens [20]) was 1315 ng/mL and the Tmax (Homo sapiens [21]) was 1.8 h. It also gave a t1/2 (Homo sapiens [22]) of 14.8 h and a Drug uptake [23] of 27.7%.
